This passage reports inhibition and Activity results from ChEMBL document CHEMBL3861971, “Cinnamoyloxy-mammeisin Isolated from Geopropolis Attenuates Inflammatory Process by Inhibiting Cytokine Production: Involvement of MAPK, AP-1, and NF-κB” (J Nat Prod, 2016).

Active and inactive are the calls of the source. The rule behind the calls is not given here.

For data set [1], the system named is RAW264.7. As to the kind of experiment: Inhibition of JNK phosphorylation in peptidoglycan-stimulated mouse RAW264.7 cells at 6 uM pretreated for 30 mins followed by peptidoglycan stimulation for 15 mins by Western blot method. The format is cell-based. The method in brief:
(§1)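 RAW 264.7 cells (2×10^6/well) pretreated with 6 µM 30 min before PG 5 µg/mL. Lysed with RIPA plus protease/phosphatase inhibitors after 15 min of stimulation. Phospho-ERK1/2, SAPK/JNK and p38 detected by Western blot with chemiluminescence. n = 3 or 4.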

In data set [2] the target is Mitogen-activated protein kinase 1 and 3 (ERK2 and ERK1) (Mus musculus) (UniProt P63085+Q63844). In words: Inhibition of ERK1/2 phosphorylation in peptidoglycan-stimulated mouse RAW264.7 cells at 6 uM pretreated for 30 mins followed by peptidoglycan stimulation for 15 mins by Western blot method. The format is cell-based. The gist of the method:
as §1
For orientation: Immunoblotting shows a protein as a band on a membrane.

For data set [3], the system named is Mus musculus. In words: Antiinflammatory activity in specific pathogen-free C57BL/6 mouse assessed as inhibition of carrageenan-induced neutrophil migration into peritoneal cavity at 300 ug/kg, administered subcutaneously for 30 mins prior to carrageenan challenge measured after 4 hrs using Neubauer chamber by optical microscopic analysis. The format is functional. The method in brief:
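Male C57BL/6 SPF mice (20–22 g) pretreated sc (vehicle 1% DMSO in PBS), 30 min before ip carrageenan 500 µg/cavity. Peritoneal neutrophils determined 4 h later. Differential count of 100 cells by optical microscopy (100×). Expressed as neutrophils per cavity.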

Data set [4] has as its system Mus musculus. In words: Anti-inflammatory activity in specific pathogen-free C57BL/6 mouse assessed as inhibition of carrageenan-induced leukocyte rolling into mesenteric venules at 300 ug/kg administered subcutaneously for 30 mins prior to carrageenan challenge measured after 2 hrs for 10 mins by intravital microscopic analysis. Type of data set: functional.
The test system of data set [5] is Mus musculus. As to the kind of experiment: Antiinflammatory activity in specific pathogen-free C57BL/6 mouse assessed as inhibition of carrageenan-induced leukocyte adhesion in mesenteric venules at 300 ug/kg administered subcutaneously for 30 mins prior to carrageenan challenge measured after 4 hrs by intravital microscopy. The format is functional.
For data set [6], the system named is Mus musculus. As to the kind of experiment: Anti-inflammatory activity in specific pathogen-free C57BL/6 mouse assessed as reduction in carrageenan-induced TNF-alpha release in peritoneal cavity at 300 ug/kg administered subcutaneously for 30 mins prior to carrageenan challenge measured after 1.5 hrs by ELISA. The format is functional. The gist of the method: (§2)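 Mice (male C57BL/6 SPF) dosed sc in 1% DMSO/PBS 30 min ahead of ip carrageenan 500 µg/cavity. Peritoneal cavity sampled at 1.5 h for TNF-α and at 3 h for CXCL2/MIP-2. Levels measured by ELISA, expressed as pg/mL or pg/mg tissue.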
(An ELISA detects its analyte on a solid surface through an enzyme-linked reagent.)

For data set [7], the system named is Mus musculus. In words: Antiinflammatory activity in specific pathogen-free C57BL/6 mouse assessed as reduction in carrageenan-induced CXCL2/MIP-2 release in peritoneal cavity at 300 ug/kg administered subcutaneously for 30 mins prior to carrageenan challenge measured after 3 hrs by ELISA. The format is functional. The gist of the method:
as §2

For data set [8], the system named is Mus musculus. In words: Antiinflammatory activity in specific pathogen-free C57BL/6 mouse assessed as inhibition of mBSA-induced neutrophil migration into joint cavity at 100 ug/kg, administered post 21 days of immunization subcutaneously for 30 mins prior to mBSA challenge measured after 6 hrs by cell counting method. The format is functional. The gist of the method: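 C57BL/6 SPF males immunized sc with mBSA 500 µg in Complete Freund's adjuvant/PBS emulsion, boosted days 7 and 14 with Incomplete Freund's adjuvant plus mBSA. Compound given sc 30 min before ia mBSA 30 µg/joint on day 21. At 6 h joint cavity washed with PBS/EDTA, then total and differential leukocyte counts.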

For data set [9], the system named is Mus musculus. In words: Antiinflammatory activity in specific pathogen-free C57BL/6 mouse assessed as reduction of mBSA-induced TNF-alpha release in joint cavity at 100 ug/kg, administered post 21 days of immunization subcutaneously for 30 mins prior mBSA challenge measured after 1.5 hrs by ELISA. Type of data set: functional. The gist of the method: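 Immunized mice (mBSA/Freund's adjuvant, boosts days 7 and 14) treated sc 30 min before day-21 ia mBSA 30 µg/joint. TNF-α in the joint measured by ELISA 1.5 h after challenge.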

Data set [10] deals with Mus musculus. In words: Antiinflammatory activity in specific pathogen-free C57BL/6 mouse assessed as reduction in mBSA-induced myeloperoxidase activity in joint cavity at 100 ug/kg administered post 21 days of immunization subcutaneously for 30 mins prior to mBSA challenge measured after 6 hrs by bioluminescence assay. The format is functional. The method in brief:
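mBSA-immunized C57BL/6 mice pretreated sc 30 min before ia mBSA 30 µg/joint. At 6 h, under anesthesia, mice given ip bioluminescent myeloperoxidase probe 100 mg/kg. Joints imaged on IVIS Spectrum, read out as radiance (p/sec/cm²/sr).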

For data set [11], the system named is RAW264.7. In words: Antiinflammatory activity in mouse RAW264.7 cells assessed as inhibition of peptidoglycan-stimulated TNFalpha production at 0.6 to 6 uM pretreated 30 mins prior to peptidoglycan challenge measured after 4 hrs by ELISA. Type of data set: functional, cell-based. The method in brief:
(§3)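 RAW 264.7 cells grown in RPMI/10% FBS, plated at 2×10^5/well overnight. Pretreated with 0.6, 2 or 6 µM 30 min before PG 5 µg/mL or LPS 10 ng/mL. Supernatant collected at 4 h for TNF-α and CXCL2/MIP-2 ELISA. Mean ± SEM, n = 3–5.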

For data set [12], the system named is RAW264.7. In words: Antiinflammatory activity in mouse RAW264.7 cells assessed as inhibition of LPS-stimulated TNFalpha production at 0.6 to 6 uM pretreated 30 mins prior to LPS challenge measured after 4 hrs by ELISA. The format is functional, cell-based. The gist of the method:
as §3

Data set [13] relates to RAW264.7. As to the kind of experiment: Antiinflammatory activity in mouse RAW264.7 cells assessed as inhibition of peptidoglycan-stimulated CXCL2/MIP-2 release at 0.6 to 6 uM pretreated 30 mins prior to peptidoglycan challenge measured after 4 hrs by ELISA. The format is functional, cell-based. The gist of the method: as §3
The test system of data set [14] is RAW264.7. In words: Antiinflammatory activity in mouse RAW264.7 cells assessed as inhibition of LPS-stimulated CXCL2/MIP-2 release at 0.6 to 6 uM pretreated 30 mins prior to LPS challenge measured after 4 hrs by ELISA. The format is functional, cell-based. The method in brief: as §3
The species named for data set [15] is Mus musculus. As to the kind of experiment: Cytotoxicity against mouse RAW264.7 cells assessed as induction of apoptosis at 6 uM measured after 4 hrs by Annexin V-FTIC/propidium iodide staining-based flow cytometric analysis. The format is toxicity, cell-based. To be noted: raw264.7, 4 h. The gist of the method: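 RAW 264.7 cells (2×10^6/well, overnight) exposed to 6 µM for 4 h, then washed into annexin buffer. Stained with annexin V-FITC (1:50, 4 °C, 20 min) and then PI (1:100). Analysed by flow cytometry, about 10 000 gated events. Three to four separate experiments.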
(In general: A flow cytometer gives signals particle by particle.)

The species named for data set [16] is Mus musculus. In words: Cytotoxicity against mouse RAW264.7 cells at 6 uM measured after 4 hrs by MTT assay. Type of data set: toxicity, cell-based. The conditions noted are these: raw264.7, 4 h. The method in brief: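 RAW 264.7 cells (2×10^5/well, overnight) exposed to 6 µM for 4 h. MTT 1 mg/mL in RPMI added for 2 h. Formazan taken up in absolute ethanol and absorbance read at 540 nm.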

Data set [17] has as its target MAP kinase p38 (Mus musculus) (UniProt P47811+O08911+Q9WUI1+Q9Z1B7). In words: Inhibition of MAPK p38 phosphorylation in peptidoglycan-stimulated mouse RAW264.7 cells at 6 uM pretreated for 30 mins followed by peptidoglycan stimulation for 15 mins by Western blot method. Type of data set: cell-based. The method in brief: as §1
Data set [18] has as its system RAW264.7. As to the kind of experiment: Inhibition of NFkappaB activation (unknown origin) expressed in mouse RAW264.7 cells at 0.6 to 6 uM pretreated for 30 mins followed by peptidoglycan challenge measured after 4 hrs by luciferase reporter gene assay. To be noted: Homo sapiens. Type of data set: cell-based. The method in brief: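 RAW 264.7 cells stably carrying an NF-κB-driven luciferase reporter, plated at 3×10^5/well overnight. Pretreated with 0.6–6 µM 30 min before PG 5 µg/mL. Lysed in Tris-NaCl-Tween buffer at 4 h, luciferin reagent added and luminescence read. n = 3–5.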

For data set [19], the target named is Transcription factor Jun (Mus musculus) (UniProt P05627). As to the kind of experiment: Inhibition of c-jun phosphorylation in peptidoglycan-stimulated mouse RAW264.7 cells at 6 uM pretreated for 30 mins followed by peptidoglycan stimulation for 30 mins by immunofluorescence method.
Chain of Transcription factor Jun (Mus musculus) (P05627 whole entry): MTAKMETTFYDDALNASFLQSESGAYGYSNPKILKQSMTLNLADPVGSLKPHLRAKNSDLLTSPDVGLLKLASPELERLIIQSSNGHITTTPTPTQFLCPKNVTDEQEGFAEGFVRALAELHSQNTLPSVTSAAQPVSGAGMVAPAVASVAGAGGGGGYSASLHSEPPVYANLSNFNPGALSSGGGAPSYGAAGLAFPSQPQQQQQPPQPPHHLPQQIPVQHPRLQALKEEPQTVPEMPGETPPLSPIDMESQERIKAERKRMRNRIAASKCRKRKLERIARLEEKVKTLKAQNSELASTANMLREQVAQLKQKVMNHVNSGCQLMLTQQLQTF

Chain of Mitogen-activated protein kinase 1 and 3 (ERK2 and ERK1) (Mus musculus) (P63085 whole entry, looked up): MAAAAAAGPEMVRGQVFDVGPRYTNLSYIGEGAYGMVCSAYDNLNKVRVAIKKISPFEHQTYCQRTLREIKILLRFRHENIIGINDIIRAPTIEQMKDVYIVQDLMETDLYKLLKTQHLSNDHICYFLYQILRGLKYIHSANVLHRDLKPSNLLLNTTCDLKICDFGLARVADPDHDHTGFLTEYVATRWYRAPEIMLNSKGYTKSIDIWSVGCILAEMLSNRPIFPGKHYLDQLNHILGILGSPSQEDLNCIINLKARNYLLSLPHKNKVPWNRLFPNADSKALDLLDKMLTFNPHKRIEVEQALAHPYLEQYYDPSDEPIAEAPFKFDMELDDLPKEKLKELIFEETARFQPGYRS
Chain of Mitogen-activated protein kinase 1 and 3 (ERK2 and ERK1) (Mus musculus) (Q63844 whole entry, looked up): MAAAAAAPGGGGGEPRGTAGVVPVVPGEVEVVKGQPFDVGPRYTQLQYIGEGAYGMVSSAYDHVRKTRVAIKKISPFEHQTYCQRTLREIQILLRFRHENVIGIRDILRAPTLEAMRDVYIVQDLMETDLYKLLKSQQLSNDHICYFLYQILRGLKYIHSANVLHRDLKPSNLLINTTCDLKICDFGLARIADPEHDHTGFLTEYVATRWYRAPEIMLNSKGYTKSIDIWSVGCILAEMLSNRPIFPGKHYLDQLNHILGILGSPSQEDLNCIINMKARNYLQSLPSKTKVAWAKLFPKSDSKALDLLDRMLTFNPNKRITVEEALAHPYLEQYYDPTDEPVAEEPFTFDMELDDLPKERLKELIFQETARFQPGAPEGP

With `CC(C)=CCc1c(O)c(C(=O)CC(C)COC(=O)/C=C/c2ccccc2)c(O)c2c(-c3ccccc3)cc(=O)oc12` (centres undefined), the inhibition entry (in the data set on RAW264.7 [1]; in [2]; in the data set on Mus musculus [3]; in the data set with Mus musculus [4]; with Mus musculus [5]; in the data set with Mus musculus [8]) was “Active” throughout. Also, the inhibition entry (with RAW264.7 [11]; in the data set on RAW264.7 [12]; with RAW264.7 [13]; in the data set with RAW264.7 [14]; in data set [17]; in the data set with RAW264.7 [18]) was “Active” throughout. Moreover, in data set [19], the inhibition result is “Active”. Also, the result with Mus musculus [6], with Mus musculus [7], with Mus musculus [9] and with Mus musculus [10] was Active. Further, the Activity result in the data set filed under Mus musculus [15] and in the data set filed under Mus musculus [16] was “Non-Toxic” in each case.
